Measured values published in ChEMBL document CHEMBL3352816, “Synthesis and antiproliferative activity of imidazo[2,1-b][1,3,4]thiadiazole derivatives” (Bioorg Med Chem Lett, 2014).
The source made the active and inactive calls. No cut-off for these calls is given here.

What was measured:
[1] = Growth inhibition of human NSCLC cells; type: functional
[2] = Growth inhibition of human Leukemia cells; type: functional; details: for GI50 / TGI: Leukemia cell
[3] = Growth inhibition of human Colon cancer cells; type: functional; details: Cancer cell lines; for CC50: read-out: LC50 (the source's name)
[4] = Growth inhibition of human CNS cancer cells; type: functional; details: Cancer cell lines
[5] = Growth inhibition of human Melanoma cells; type: functional; details: Melanoma cell
[6] = Growth inhibition of human Ovarian cancer cells; type: functional; details: Cancer cell lines
[7] = Growth inhibition of human Renal cancer cells; type: functional; details: Cancer cell lines
[8] = Growth inhibition of human Prostate cancer cells; type: functional; details: Cancer cell lines
[9] = Growth inhibition of human Breast cancer cells; type: functional; details: Cancer cell lines
REH [10] = test: Cytotoxicity against human REH cells assessed as reduction in cell viability at 10 to 250 uM after 24 to 72 hrs by trypan blue exclusion assay; type: functional, cell-based
Method in brief: (§1)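 Reh, K562 and Nalm6 leukemic cells were treated with 10, 50, 100 and 250 µM or with 0.1, 0.5, 1, 5 and 10 µM (compounds dissolved in DMSO). Viability was scored by trypan blue after 24, 48 and 72 h. DMSO-treated cells served as vehicle control.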

K562 = test: Cytotoxicity against human K562 cells assessed as reduction in cell viability at 10 to 250 uM after 24 to 72 hrs by trypan blue exclusion assay; type: functional, cell-based; method in brief: as §1
NALM-6 = test: Cytotoxicity against human NALM6 cells assessed as reduction in cell viability at 10 to 250 uM after 24 to 72 hrs by trypan blue exclusion assay; type: functional, cell-based; method in brief: as §1
REH [11] = test: Cytotoxicity against human REH cells assessed as reduction in cell viability at 100 to 250 uM after 48 to 72 hrs by MTT assay; type: functional, cell-based
Method in brief: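 MTT viability read-out in leukemic cells treated with 10, 50, 100 and 250 µM or with 0.1, 0.5, 1, 5 and 10 µM. Cells harvested after 48 and 72 h. Compounds dissolved in DMSO.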

Row | Structure (SMILES) | GI50 [1] [µM] | TGI [1] [µM] | GI50 [2] [µM] | TGI [2] [µM] | GI50 [3] [µM] | TGI [3] [µM] | GI50 [4] [µM] | TGI [4] [µM] | GI50 [5] [µM] | TGI [5] [µM] | GI50 [6] [µM] | TGI [6] [µM] | GI50 [7] [µM] | TGI [7] [µM] | GI50 [8] [µM] | GI50 [9] [µM] | TGI [9] [µM] | LC50 (concentration killing 50% of cells) [1] [µM] | TGI [8] [µM] | other results
1 | O=Cc1c(-c2ccc(F)cc2)nc2sc(CCC3CCCCC3)nn12 | 13.2 | 75.9 | 10.2 | 70.8 | 5.9 | 63.1 | 7.1 | 67.6 | 21.9 | 87.1 | 12.3 | 97.7 | 14.1 | 93.3 | 7.4 | 11.8 | 61.7 |  |  | 
2 | COc1ccc(-c2nc3sc(Cc4ccccc4)nn3c2SC#N)cc1 | 4.6 | 52.5 | 3.6 | 72.4 | 4.1 | 61.7 | 3.9 | 55 | 5.8 | 77.6 | 5.6 | 56.2 | 7.9 | 70.8 |  | 4.8 | 60.3 | 83.2 |  | LC50 [5]: 89.1 µM
3 | O=Cc1c(-c2ccc([N+](=O)[O-])cc2)nc2sc(Cc3ccccc3)nn12 | 2.9 | 45.7 | 5.9 | 26.3 | 3.1 | 31.6 | 2.9 | 26.9 | 3.7 | 42.7 | 4.1 | 39.8 | 3.7 | 58.9 | 3 | 2.8 | 26.3 | 95.5 | 50.1 | LC50 (concentration causing 50% net cell kill) [2]: 69.2 µM; CC50 [3]: 85.1 µM; LC50 [4]: 83.2 µM; LC50 [9]: 83.2 µM
4 | N#CSc1c(-c2ccccc2)nc2sc(Cc3ccccc3)nn12 | 6 | 75.9 | 13.5 | 57.5 | 11.2 | 91.2 | 4.4 | 77.6 | 20.9 | 85.1 | 9.8 | 79.4 | 15.1 | 70.8 | 15.5 | 7.4 | 75.9 | 97.7 | 40.7 | LC50 [6]: 97.7 µM; LC50 [7]: 95.5 µM
5 | Clc1ccc(-c2cn3nc(Cc4ccccc4)sc3n2)cc1 | 7.6 | 20.9 | 2.1 | 23.4 | 2.2 | 5.3 | 5 | 13.8 | 3.7 | 8.9 | 4.6 | 10.5 | 2.6 | 5.9 | 2.9 | 4 | 12 | 57.5 | 8.1 | LC50 (concentration causing 50% net cell kill) [2]: 95.5 µM; CC50 [3]: 14.1 µM; LC50 [4]: 34.7 µM; LC50 [5]: 21.9 µM; LC50 [6]: 30.9 µM; LC50 [7]: 15.1 µM; CC50 ([8]; read-out: LC50 (the source's name)): 23.4 µM; LC50 [9]: 49 µM; Activity (REH [10]): Active; Activity (K562): Active; Activity (NALM-6): Active; Activity (REH [11]): Active
6 | O=[N+]([O-])c1ccc(-c2nc3sc(Cc4ccccc4)nn3c2Br)cc1 | 12.6 | 56.2 | 69.2 |  | 52.5 | 83.2 | 3.4 | 47.9 | 40.7 |  | 6.3 | 83.2 | 3.7 | 64.6 | 42.7 | 17.4 | 79.4 |  |  | 
7 | CO[C@H]1/C=C/O[C@@]2(C)Oc3c(C)c(O)c4c(O)c(cc(O)c4c3C2=O)NC(=O)/C(C)=C\C=C\[C@H](C)[C@H](O)[C@@H](C)[C@@H](O)[C@@H](C)[C@H](OC(C)=O)[C@@H]1C [RIFAMYCIN] | 14.5 |  | 3.2 |  | 10 |  | 21.4 |  | 15.5 |  | 18.6 |  | 15.9 |  | 10 | 16.6 |  |  |  | 
